Source: ChEMBL document CHEMBL1156357, “Catalytic inhibition of topoisomerase IIalpha by demethylzeylasterone, a 6-oxophenolic triterpenoid from Kokoona zeylanica” (J Nat Prod, 2001)
Activity calls are given as the source filed them. No cut-off for these calls is given here.

Tests used:
[1] = biological target: T1, DNA topoisomerase 2-alpha (Homo sapiens, UniProt P11388); assay: Inhibition of human topoisomerase 2 p170alpha assessed as relaxation of lambda ZAPII plasmid Bluescript KS+ DNA at 100 uM by SDS electrophoresis
T1 sequence (P11388 whole entry): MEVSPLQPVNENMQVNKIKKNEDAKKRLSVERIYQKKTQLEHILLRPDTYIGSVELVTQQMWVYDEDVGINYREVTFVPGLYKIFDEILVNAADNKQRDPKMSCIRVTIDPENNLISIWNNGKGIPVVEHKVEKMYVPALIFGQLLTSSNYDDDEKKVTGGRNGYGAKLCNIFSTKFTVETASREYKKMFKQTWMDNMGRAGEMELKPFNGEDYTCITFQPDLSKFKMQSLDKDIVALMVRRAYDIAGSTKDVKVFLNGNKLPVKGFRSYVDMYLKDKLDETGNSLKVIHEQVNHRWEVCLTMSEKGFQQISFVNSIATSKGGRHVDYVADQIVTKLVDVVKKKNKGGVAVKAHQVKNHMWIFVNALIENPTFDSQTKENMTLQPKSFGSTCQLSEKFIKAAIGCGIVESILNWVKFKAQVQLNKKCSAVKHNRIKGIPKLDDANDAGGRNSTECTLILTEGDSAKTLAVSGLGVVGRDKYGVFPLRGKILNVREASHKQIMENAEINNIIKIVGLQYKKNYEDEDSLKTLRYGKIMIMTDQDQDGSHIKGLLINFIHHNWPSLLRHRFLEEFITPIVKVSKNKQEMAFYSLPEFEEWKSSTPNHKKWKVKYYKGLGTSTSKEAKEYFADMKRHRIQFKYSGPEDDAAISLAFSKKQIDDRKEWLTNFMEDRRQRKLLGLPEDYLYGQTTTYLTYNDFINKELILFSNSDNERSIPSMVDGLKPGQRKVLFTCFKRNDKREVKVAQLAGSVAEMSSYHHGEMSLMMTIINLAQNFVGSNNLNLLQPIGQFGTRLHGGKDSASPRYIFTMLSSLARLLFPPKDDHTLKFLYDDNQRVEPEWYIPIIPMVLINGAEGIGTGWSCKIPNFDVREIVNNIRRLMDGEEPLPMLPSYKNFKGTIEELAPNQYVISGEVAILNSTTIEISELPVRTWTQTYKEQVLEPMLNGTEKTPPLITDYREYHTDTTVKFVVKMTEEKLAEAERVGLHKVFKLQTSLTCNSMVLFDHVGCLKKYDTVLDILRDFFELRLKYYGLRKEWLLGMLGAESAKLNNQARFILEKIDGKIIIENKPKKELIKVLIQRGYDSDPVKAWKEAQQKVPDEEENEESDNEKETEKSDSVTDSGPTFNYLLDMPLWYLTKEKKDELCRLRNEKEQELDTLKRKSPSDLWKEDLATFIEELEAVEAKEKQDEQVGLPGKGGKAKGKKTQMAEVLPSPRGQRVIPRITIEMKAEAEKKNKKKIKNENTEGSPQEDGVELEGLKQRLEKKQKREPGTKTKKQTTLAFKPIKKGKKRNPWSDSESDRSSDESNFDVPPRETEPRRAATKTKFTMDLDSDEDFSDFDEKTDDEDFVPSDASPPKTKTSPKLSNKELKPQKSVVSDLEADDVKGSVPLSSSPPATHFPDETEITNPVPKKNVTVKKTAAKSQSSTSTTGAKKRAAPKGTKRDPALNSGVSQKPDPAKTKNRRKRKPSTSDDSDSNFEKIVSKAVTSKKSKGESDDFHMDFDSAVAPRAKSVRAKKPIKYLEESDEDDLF
Summary of the method: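 Compound at 100 µM in 0.5% Cremophor EL, 30 min at 37 °C. Stopped with 1% SDS, then proteinase K 50 µg/mL and chloroform-isoamyl alcohol extraction. Run on 1% TAE agarose with ethidium bromide 0.5 µg/mL post-stain. Etoposide 100 µM as control.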

[2] = system: Saccharomyces cerevisiae; assay: DNA damaging activity against topoisomerase 2-deficient rad52Y mutant yeast at 200 ug/mL by agar well diffusion assay; assay type: functional, organism-based
Summary of the method: (§1)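 Yeast strains (rad52Y; RAD+ wild type) were seeded separately on 1% nutrient agar plates. Samples at 200 µg/mL in 1:1 DMSO-MeOH were placed in wells cut by removing 7 mm plugs. Activity was the width (mm) of the zone around the well with no visible yeast growth. Camptothecin and streptonigrin at 5 µg/mL served as controls.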

[3] = system: Saccharomyces cerevisiae; assay: DNA damaging activity against wild type DNA repairing RAD gene expressing yeast at 200 ug/mL by agar well diffusion assay; assay type: functional, organism-based; summary of the method: as §1
[4] = system: Saccharomyces cerevisiae; assay: DNA damaging activity against topoisomerase 2-deficient RS321N mutant yeast assessed as drug level required to produce 12 mm zone of inhibition by agar well diffusion assay; assay type: functional
Summary of the method: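 S. cerevisiae RS321N seeded on 1% nutrient agar. Samples in 1:1 DMSO-MeOH went into 7 mm wells. The read-out was the zone (mm) of no visible growth. Several concentrations were tested, and the dose giving a 12 mm zone (IC12) was calculated by regression.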

[5] = system: Saccharomyces cerevisiae; assay: DNA damaging activity against wild type DNA repairing RAD gene expressing yeast assessed as drug level required to produce 12 mm zone of inhibition by agar well diffusion assay; assay type: functional
Summary of the method: (§2)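 Saccharomyces cerevisiae strains (RS321N, rad52Y, RAD+) were seeded separately onto 1% nutrient agar. Samples at 200 µg/mL in 1:1 DMSO-MeOH went into 7 mm wells, and the clear growth-free zone was measured in mm. For actives, several concentrations were tested, and the dose giving a 12 mm zone (IC12) came from regression. Camptothecin and streptonigrin at 5 µg/mL served as controls.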

[6] = system: Saccharomyces cerevisiae; assay: DNA damaging activity against topoisomerase 2-deficient rad52Y mutant yeast assessed as drug level required to produce 12 mm zone of inhibition by agar well diffusion assay; assay type: functional; summary of the method: as §2
[7] = system: Nucleic Acid; assay: Displacement of methyl green dye from DNA by spectrophotometry; assay type: nucleic-acid assay
Summary of the method: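 Daunomycin (50 µg/mL) was the positive control. Methyl green absorbance was read on a plate reader.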

[8] = system: SF-268; assay: Cytotoxicity against human SF268 cells after 48 hrs by MTT assay at up to 10 uM; assay type: functional, cell-based
Summary of the method: (§3)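 Cells kept in RPMI with 10% FBS at 37 °C, 5% CO2. Log-phase cells were treated in triplicate with 0-10 µM compound for 48 h at 37 °C in humidified 5% CO2. Viability was read by MTT absorbance on a plate reader.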

[9] = biological target: T1, DNA topoisomerase 2-alpha; assay: Inhibition of human topoisomerase 2 p170alpha assessed as relaxation of lambda ZAPII plasmid Bluescript KS+ DNA by SDS electrophoresis
Summary of the method: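 Supercoiled pBlueScript KS(+) (about 200 ng) relaxed by 4 units human topo II (p170) in Tris-HCl pH 8.0 buffer with 120 mM KCl, 10 mM MgCl2, 0.5 mM ATP and DTT. Compound in 0.5% Cremophor EL, dilution series in triplicate, 30 min at 37 °C. SDS/proteinase K stop, then 1% TAE agarose gel with ethidium bromide staining. IC50 from the dilution series.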

[10] = biological target: T1, DNA topoisomerase 2-alpha; assay: Inhibition of human topoisomerase 2 p170alpha assessed as movement supercoiled lambda ZAPII plasmid Bluescript KS+ DNA at 100 uM after 60 mins by electrophoretic mobility shift assay
Summary of the method: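 Mobility shift with pBlueScript KS(+) and 6 units human topo II (p170) in ATP-free buffer. Buffer, running buffer and gel were all at pH 6.4. Compound at 100 µM, with etoposide 50 µM as control. No SDS/proteinase K stop; samples loaded directly onto a TAE gel containing 1.0 µg/mL ethidium bromide.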

[11] = system: NCI-H460; assay: Cytotoxicity against human NCI-H460 cells after 48 hrs by MTT assay at up to 10 uM; assay type: functional, cell-based; summary of the method: as §3
[12] = system: MCF7; assay: Cytotoxicity against human MCF7 cells after 48 hrs by MTT assay; assay type: functional, cell-based; conditions: MCF7, 48 h; summary of the method: as §3

Q: For `COc1cc([C@@H]2c3cc4c(cc3[C@@H](O[C@@H]3O[C@@H]5CO[C@@H](C)O[C@H]5[C@H](O)[C@H]3O)[C@H]3COC(=O)[C@H]23)OCO4)cc(OC)c1O`, which Activity [1] is on record?
A: Its Activity is “inactive”.

Q: How did the Activity [1] turn out when `COC(=O)[C@]1(C)CC[C@]2(C)CC[C@]3(C)C4=CC(=O)c5c(cc(O)c(O)c5C=O)[C@]4(C)CC[C@@]3(C)[C@@H]2C1` was run?
A: Its Activity is “inactive”.

Q: How did the Activity [1] turn out when `COC(=O)[C@]1(C)CC[C@]2(C)CC[C@]3(C)C4=CCc5c(cc(O)c(O)c5C)[C@]4(C)CC[C@@]3(C)[C@@H]2C1` was run?
A: Its Activity is “inactive”.

Q: For `CC1=C(O)C(=O)C=C2C1=CC=C1[C@@]2(C)CC[C@@]2(C)[C@@H]3C[C@@H](C)C(=O)C[C@]3(C)CC[C@]12C` [TINGENONE], which Activity [2] is on record?
A: The Activity was “inactive”.

Q: What about the Activity [3] of the same compound?
A: Its Activity is “inactive”.

Q: And the “IC12 (concentration giving a 12 mm inhibition zone)” value [4]?
A: The value was 325 µg/mL.

Q: `CC[C@@]1(O)C(=O)OCc2c1cc1n(c2=O)Cc2cc3ccccc3nc2-1` [CAMPTOTHECIN] was tested. Which Activity [5] did it give?
A: The Activity was 110 µg/mL.

Q: And the “IC12 (concentration giving a 12 mm inhibition zone)” value [4]?
A: Its value is >20 µg/mL.

Q: And the Activity [6]?
A: The Activity was 0.6 µg/mL.

Q: What does the source list for `COC1=C(N)C(=O)c2nc(-c3nc(C(=O)O)c(C)c(-c4ccc(OC)c(OC)c4O)c3N)ccc2C1=O` [STREPTONIGRIN]?
A: IC12 (concentration giving a 12 mm inhibition zone) [4]: <0.4 µg/mL; Activity [6]: 0.4 µg/mL

Q: `CC1=C(O)C(=O)C=C2C1=CC=C1[C@@]2(C)CC[C@@]2(C)[C@@H]3C[C@](C)(O)C(=O)C[C@]3(C)CC[C@]12C` [20ALPHA-HYDROXYTINGENONE] was tested. Which Activity [2] did it give?
A: Its Activity is “inactive”.

Q: What about the Activity [3] of the same compound?
A: The Activity was “inactive”.

Q: What about the “IC12 (concentration giving a 12 mm inhibition zone)” value [4] of the same compound?
A: Its value is 185 µg/mL.

Q: `C[C@@]1(C(=O)O)CC[C@]2(C)CC[C@]3(C)C4=CC(=O)c5c(cc(O)c(O)c5C(=O)O)[C@]4(C)CC[C@@]3(C)[C@@H]2C1` [DEMETHYLZEYLASTERONE] was tested. Which Activity [7] did it give?
A: Its Activity is “Active”.

Q: And the Activity [1]?
A: The Activity was “Active”.

Q: And the Activity [8]?
A: The Activity was “inactive”.

Q: And the IC50 [9]?
A: The IC50 was 17.6 µM.

Q: What about the Activity [10] of the same compound?
A: Its Activity is “Active”.

Q: And the Activity [11]?
A: The Activity was “inactive”.

Q: And the IC50 [12]?
A: The IC50 was 12.5 µM.

Q: For `COC(=O)[C@]1(C)CC[C@]2(C)CC[C@]3(C)C4=CC(=O)c5c(cc(O)c(O)c5C(=O)O)[C@]4(C)CC[C@@]3(C)[C@@H]2C1`, which Activity [1] is on record?
A: Its Activity is “inactive”.

Q: Which Activity [2] does the source give for `CC1=C2C3=CC=C4C(=CC(=O)C(O)=C4C)[C@]3(C)CC[C@@]2(C)[C@@H]2C[C@@H](C)[C@@H](O)C(=O)C2C1` (stereo not given in full) [BALAENONOL] here?
A: The Activity was “inactive”.

Q: And the Activity [3]?
A: Its Activity is “inactive”.

Q: What about the “IC12 (concentration giving a 12 mm inhibition zone)” value [4] of the same compound?
A: Its value is 220 µg/mL.
